Screening data as filed in PubChem BioAssay.
Shown is part of a subset that was picked to be rich in hits.
UPR CHOP act: activators of apoptotic CHOP UPR arm, primary screen, cell-based, CHO-CHOP luciferase reporter, luminescence, uHTS | activation, % at 10 µM | actives 0.34% (n = 330,000) | UPR activation; percent of tunicamycin response over DMSO baseline;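 active means at 10 µM dose, activation of 40% or more, normalized to positive control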
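Assay system: CHO-CHOP cells, stable luciferase reporter of PERK-eIF2a-CHOP signalling / Buffer or medium: F12 plus 10% serum / Compound dosing: one dose, 10 µM in 0.5% DMSO / Times: 6 h compound treatment, 37 °C / Technique: luciferase luminescence / Read-out: % reporter activation, DMSO baseline versus tunicamycin full activation / Benchmarks: tunicamycin and DMSO controls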
XBP1 UPR activ: activators of adaptive XBP1 UPR arm, primary screen, cell-based, CHO-XBP1 luciferase reporter, luminescence, uHTS; IRE1-XBP1 UPR activation; percent of tunicamycin response, DMSO as zero; actives 0.33% (n = 330,000); activation, % at 20 µM; AID 463104, 2010;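 active means versus positive control, 20 µM dose yields 30% or more activation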
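Material: CHO cell line with stable XBP1 luciferase reporter; buffer or medium: F12 medium containing 10% fetal bovine serum; compound: single point, 20 µM final compound, 1% DMSO; incubation: 6 h treatment, 37 °C; measured by: glow luminescence from Steady-Glo reagent; evaluation: activation, % of tunicamycin; control set: tunicamycin high, DMSO low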
CHOP inh: inhibitors of CHOP promoter induction, primary screen, cell-based, unfolded protein response, luciferase reporter. CHO-K1 CHOP-promoter luciferase, tunicamycin-induced, 15-18 h. inhibition, % at 10 µM. actives 3.8% (n = 220,000);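 active means compounds that reduced the stress-induced luciferase reporter signal by more than about 70% of percent inhibition, limit read from the data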
L major viab: Leishmania major promastigote growth inhibition, primary screen. AID 1063, 2008. Leishmania major promastigotes, resazurin fluorescence viability. actives 9% (n = 200,000). inhibition, % at 10 µM; in the data active means inhibition above about 50%;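 further: promastigotes grown with compound for 44 hours at 28 °C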
Dynein cargo inh: inhibitors of GR-EGFP nuclear translocation, primary screen, dynein cargo transport inhibitor project, imaging, high-content, 3617.4 mouse cells; test concentration mostly 20 µM; stimulated with dexamethasone, 1 µM; hits give low values; z-score, hits read low; actives 0.47% (n = 220,000); AID 1381, 2008;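 active means plate z-score of nuclear minus cytoplasmic receptor signal below a set negative limit, without overly bright fluorescence or cell loss, cut at about -3.5 in these data, passing the limit was not always enough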;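 further: z-score of nuclear minus cytoplasmic ring GR-EGFP intensity difference per well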
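medium = tetracycline-free induction medium containing charcoal-stripped FBS | also added = 1.0 µM final dexamethasone stimulus | schedule = 48 h induction, 1 h compound, 30 min dex at 37 °C | technique = fixed, Hoechst-stained cells imaged at 10x for EGFP | measure = GR-EGFP nuclear translocation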
T cruzi repl: inhibitors of intracellular T. cruzi growth, primary screen, luminescence, NIH3T3 host cells; inhibition, % (concentration not given with the values); T. cruzi beta-gal in NIH3T3, 90 h; actives 1.4% (n = 300,000);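 active means mean inhibition across valid replicates above about 55%, limit read from the data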;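 further: signal also drops with host cell toxicity which is not excluded here; higher percent means less beta-gal luminescence so fewer parasites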
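System: NIH/3T3 fibroblasts plus reporter T. cruzi. Medium: DMEM plus 2% FBS. Probe or stimulus: 5000 reporter trypomastigotes per well. Compound: single 50 nL compound addition per well in DMSO. Incubation: co-culture of at least 90 h after 3 h attachment. Detection: GalScreen β-gal luminescence, detergent lysis, 60 min. Evaluation: parasite load inhibition, %.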
Hits are given with their value; - = inactive; . = no result given; ! = not confirmed by another sample.

SMILES	UPR CHOP act	XBP1 UPR activ	CHOP inh	L major viab	Dynein cargo inh	T cruzi repl
O=C(CN1CCN(c2ncc(C(F)(F)F)cc2Cl)CC1)N1CCN(c2ncc(C(F)(F)F)cc2Cl)CC1	-	-	-	50	-	-
CCOc1ccc(OCCCCNCCN)cc1	-	-	-	86	-	-
Cc1cc2nc(CCN(Cc3cccnc3)C(=S)Nc3ccccc3)[nH]c2cc1C	-	-	-	91	-	-
CC(C)(C)NC(=O)COc1ccc(CNCCc2ccccc2)cc1	-	-	-	87	-	-
Cc1ccc(OCCOCCn2ccnc2)c(Br)c1	-	-	-	91.5	-	-
CCOC(=O)c1c(NC(=O)COC(=O)Cn2c(C)nc3ccccc32)sc2c1CCCC2	-	-	73.8	-	-	-
O=C(O)c1cccc(N/N=C/c2sc(N3CCOCC3)nc2-c2ccccc2)c1	-	-	-	-	-	-
O=C(Nc1ccc(OCC(=O)N2CCC(Cc3ccccc3)CC2)cc1)c1ccco1	-	-	-	51	-	-
Cn1c(SCCC#N)nnc1-c1ccc(F)cc1	-	-	-	-	-	-
c1ccc(OCc2noc(CN3CCC(C4CCCCC4)C3)n2)cc1 (configuration not stated)	-	-	-	55	-	-
CCc1cccc(CC)c1NC(=O)c1cc(CN2C(=O)c3ccccc3C2=O)ccc1OC	-	-	-	88	-	-
O=C(Nc1ccccc1N1CCCC1)C1CCN(S(=O)(=O)c2ccccc2C(F)(F)F)CC1	-	-	.	.	.	-
O=C1NC(c2ccccc2)=C(c2ccc3ccccc3n2)C(c2ccncc2)N1 (configuration not stated)	-	-	-	-	-	-
Cc1c(C#N)c(N=CN(C)C)c(C(=O)c2ccc(Br)cc2)n1-c1ccc(Cl)cc1	-	-	-	99.7	-	57.2
Cc1ccc(-c2nnc(SCC(=O)N/N=C/c3ccc(C(=O)O)cc3)n2C2CCCCC2)cc1	-	-	.	.	.	-
C/C(=C\C(=O)c1ccccc1)Nc1ccc(N2CCOCC2)cc1	-	-	-	-	-	64
CCS(=O)(=O)CCSC1OC(COC(C)=O)C(OC(C)=O)C(OC(C)=O)C1OC(C)=O (configuration not stated)	-	-	-	-	-	-
CN(C)CCC(=O)c1cccc(Br)c1	-	-	-	52	-	-
Cc1ccc(CN2CCN(/N=C/c3ccc(C(=O)O)cc3)CC2)cc1	-	-	-	-	-	-
CC(=O)Nc1ccc2nc(NC(=O)COc3ccccc3C)sc2c1	-	-	-	-	-	-
CSc1ncccc1C(=O)OCC(=O)c1[nH]c(C)c(C(C)=O)c1C	-	-	.	.	.	.
C#CCOCCOCCOCCNc1nc(N2CCN(C(=O)[C@H](CCC(=O)O)n3cc([C@@H](N)[C@H](C)CC)nn3)CC2)nc(N2CCN(C(=O)[C@H](CCC(=O)O)n3cc([C@@H](N)CC(N)=O)nn3)CC2)n1	-	-	.	.	.	.
Cc1ccccc1N(CC(=O)NCc1ccccc1)C(=O)CCC(=O)Nc1nccs1	-	-	.	.	.	-
CC(C)[C@H](NC(=O)N1CC(=O)Nc2ccccc21)C(=O)N[C@H](Cc1ccccc1)C(=O)O	-	-	.	.	.	-
CCN1C(=O)S/C(=C/c2cn(C)c3ccccc23)C1=O	-	-	-	81.9	-	-
SMILES	UPR CHOP act	XBP1 UPR activ	CHOP inh	L major viab	Dynein cargo inh	T cruzi repl
COc1ccc(CNC(=O)[C@@H](NC(=O)C2CCN(C(=O)[C@@H](N)CCSC)CC2)C(C)C)cc1	-	-	.	.	.	-
O=C(Nc1nccs1)c1sc2cc(Cl)ccc2c1Cl	-	-	-	-	-	59
COc1ccc(-c2nc3ncccc3o2)cc1NC(=O)c1ccco1	-	-	.	.	.	-
CN(C)C(=O)COC(=O)/C=C/c1ccccc1[N+](=O)[O-]	-	-	-	-	-	-
O=[N+]([O-])c1cccc(S(=O)(=O)NCC2CC3CCC2C3)c1 (configuration not stated)	-	-	.	.	.	-
CCN1CCN(C(=O)c2ccc(COc3ccc(Cl)cc3)o2)CC1	-	-	-	83.6	-	-
COc1ccc(Nc2nnc(SCC(=O)Nc3cc(C)on3)s2)cc1	.	.	85	-	-	.
Cc1cccc(C)c1NC(=O)CN1CCNCC1	-	-	87	-	-	-
COc1ccc(S(=O)(=O)Nc2cccc3c2O[C@H](CN(C)S(=O)(=O)c2ccccc2)[C@@H](C)CN([C@H](C)CO)C3=O)cc1	-	-	.	.	.	.
Cc1ccc(N2CCC(N3CCN(C4CCCCC4)C(CCO)C3)CC2)cc1 (configuration not stated)	-	-	-	53.5	-	-
COc1ccc(-c2cc(=O)c3cc(OC)ccc3o2)cc1	-	-	78	-	-	-
Cc1ccccc1OCCC(=O)NNC(=O)c1ccccc1F	-	-	.	.	.	.
Cc1ccccc1Nc1nnc(SCC(=O)NC(=O)Nc2ccc3c(c2)OCCO3)s1	-	-	-	59.6	-	-
COc1cc(/C=N/NC(=O)COc2ccccc2[N+](=O)[O-])ccc1OC(=O)c1ccco1	-	-	-	57	-	-
CCc1cc2ccccc2nc1SCC(=O)Nc1cc(C)on1	-	-	-	-	-	-
CC(=O)Nc1ccc(S(=O)(=O)N(C)CC(=O)Nc2nc3ccccc3[nH]2)cc1	-	-	.	.	.	.
CC(=O)Nc1ccc(OS(=O)(=O)c2c(C)cc(C)cc2C)cc1	-	-	-	80.3	-	-
O=C(Nc1ccc(S(=O)(=O)Nc2ncccn2)cc1)C1CC(=O)N(c2ccc(Cl)cc2)C1 (configuration not stated)	-	-	.	.	.	-
CC1(C)CC(=O)C2=C(C1)OC(N)=C(C#N)C2c1cn(-c2ccccc2)nc1-c1ccccc1 (configuration not stated)	-	-	-	89.8	-	-
CCN(CC)CCN(Cc1cc2ccc(C)cc2[nH]c1=O)C(=S)Nc1ccccc1C(=O)OC	-	-	-	-	-	-
COc1ccccc1C1(CCNS(=O)(=O)c2ccc(C)cc2)CCOC(C(C)C)C1 (configuration not stated)	.	.	-	83	-	-
CC1CCN(C(=O)c2[nH]cnc2C(=O)Nc2cccc(Cl)c2)CC1	-	-	.	.	.	.
Cc1cc(C)cc(NS(=O)(=O)c2ccc(NC(=S)NC(=O)c3ccc(Br)o3)cc2)c1	-	-	-	95	-	.
COc1cccc(/C=N/Nc2nccnc2Cl)c1O	-	-	74	100	-	-
Cc1ccc(S(=O)(=O)NC(=O)Nc2ccc(N(C)C)cc2)cc1	-	-	.	.	.	57
